According to ChEMBL document CHEMBL4118152, “Discovery of Potent and Selective Periphery-Restricted Quinazoline Inhibitors of the Cyclic Nucleotide Phosphodiesterase PDE1” (J Med Chem, 2018):
Blank lines part the entries; values can stand above or below the molecule they belong to. Calls of active or inactive are those of the source. No cut-off for these calls is given here.

Experiments:
[1] = target: Dual specificity calcium/calmodulin-dependent 3',5'-cyclic nucleotide phosphodiesterase 1B (Homo sapiens, UniProt Q01064); assay: Inhibition of full length recombinant human PDE1B1 using 3',5'-[3H]cAMP as substrate after 30 mins by scintillation proximity assay
Outline: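 Enzymes were human except PDE6A, which was bovine. Each was assayed with cAMP or cGMP substrate, as appropriate to the enzyme, at concentrations below 1/3 of Km. IC50 values are mean ± SEM from n = 3 or more.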

[2] = target: Dual specificity calcium/calmodulin-dependent 3',5'-cyclic nucleotide phosphodiesterase 1A (Homo sapiens, UniProt P54750); assay: Inhibition of full length recombinant human PDE1A using 3',5'-[3H]cAMP as substrate after 30 mins by scintillation proximity assay
Outline: (§1)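 Human recombinant enzymes; substrate held below 1/3 of Km. IC50 reported as mean ± SEM of at least 3 determinations.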

[3] = target: T1, Dual specificity calcium/calmodulin-dependent 3',5'-cyclic nucleotide phosphodiesterase 1C (Homo sapiens, UniProt Q14123); assay: Inhibition of full length recombinant human PDE1C using 3',5'-[3H]cAMP as substrate after 30 mins by scintillation proximity assay; outline: as §1
[4] = test system: HEK293; assay: Inhibition of recombinant human PDE3 expressed in HEK293 cells using 3',5'-[3H]cAMP as substrate at 1 uM
Outline: (§2)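 Recombinant enzymes were assayed for hydrolysis of cAMP or cGMP, with substrate at 0.1 µM. The inhibitor was tested at 1.0 µM.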

[5] = target: T2, cGMP-specific 3',5'-cyclic phosphodiesterase (Homo sapiens, UniProt O76074); assay: Inhibition of recombinant human PDE5 expressed in HEK293 cells using 3',5'-[3H]cGMP as substrate at 1 uM
Outline: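 Recombinant enzymes were tested at 1.0 µM inhibitor with cAMP or cGMP substrate at 0.1 µM. Read-out is hydrolytic activity relative to control.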

[6] = target: T1, Dual specificity calcium/calmodulin-dependent 3',5'-cyclic nucleotide phosphodiesterase 1C; assay: Inhibition of recombinant C-terminal FLAG tagged human PDE1C expressed in HEK293 cells using 3',5'-[3H]cAMP as substrate
[7] = target: T3, cGMP-inhibited 3',5'-cyclic phosphodiesterase 3A (Homo sapiens, UniProt Q14432); assay: Inhibition of recombinant human PDE3A expressed in HEK293 cells using 3',5'-[3H]cAMP as substrate; outline: as §2
[8] = target: T1, Dual specificity calcium/calmodulin-dependent 3',5'-cyclic nucleotide phosphodiesterase 1C; assay: Inhibition of recombinant C-terminal FLAG tagged human PDE1C expressed in HEK293 cells using 3',5'-[3H]cGMP as substrate
[9] = target: T3, cGMP-inhibited 3',5'-cyclic phosphodiesterase 3A; assay: Inhibition of recombinant human PDE3A expressed in HEK293 cells using 3',5'-[3H]cGMP as substrate; outline: as §2
[10] = target: T2, cGMP-specific 3',5'-cyclic phosphodiesterase; assay: Inhibition of recombinant human PDE5A expressed in HEK293 cells using 3',5'-[3H]cGMP as substrate; outline: as §2
[11] = target: T3, cGMP-inhibited 3',5'-cyclic phosphodiesterase 3A; assay: Inhibition of PDE3A in soluble protein extracts of human myocardium using 3',5'-[3H]cGMP as substrate at 1 uM relative to control
[12] = target: T2, cGMP-specific 3',5'-cyclic phosphodiesterase; assay: Inhibition of PDE5A in soluble protein extracts of human myocardium using 3',5'-[3H]cGMP as substrate at 1 uM relative to control
[13] = target: T3, cGMP-inhibited 3',5'-cyclic phosphodiesterase 3A; assay: Inhibition of PDE3A in soluble protein extracts of human myocardium using 3',5'-[3H]cAMP as substrate at 1 uM relative to control
[14] = target: T2, cGMP-specific 3',5'-cyclic phosphodiesterase; assay: Inhibition of PDE5A in soluble protein extracts of human myocardium using 3',5'-[3H]cAMP as substrate at 1 uM relative to control
[15] = target: T3, cGMP-inhibited 3',5'-cyclic phosphodiesterase 3A; assay: Inhibition of PDE3A in soluble protein extracts of human myocardium assessed as Ca2+/calmodulin stimulated substrate hydrolysis using 3',5'-[3H]cGMP as substrate relative to control; details: concentration not given here
Outline: (§3)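 Soluble protein extracts from human left ventricle, test agent 1.0 µM, [3H]cAMP or [3H]cGMP substrate at 0.1 µM. Total activity was measured with CaCl2 plus exogenous calmodulin, and a parallel reaction was run with the Ca2+ chelator EGTA. Ca2+/calmodulin-dependent activity is total minus the EGTA activity; inhibition is given relative to control.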

[16] = target: T2, cGMP-specific 3',5'-cyclic phosphodiesterase; assay: Inhibition of PDE5A in soluble protein extracts of human myocardium assessed as Ca2+/calmodulin stimulated substrate hydrolysis using 3',5'-[3H]cGMP as substrate relative to control; details: concentration not given here; outline: as §3
[17] = target: T3, cGMP-inhibited 3',5'-cyclic phosphodiesterase 3A; assay: Inhibition of PDE3A in soluble protein extracts of human myocardium assessed as Ca2+/calmodulin stimulated substrate hydrolysis using 3',5'-[3H]cAMP as substrate relative to control; details: concentration not given here; outline: as §3
[18] = target: T2, cGMP-specific 3',5'-cyclic phosphodiesterase; assay: Inhibition of PDE5A in soluble protein extracts of human myocardium assessed as Ca2+/calmodulin stimulated substrate hydrolysis using 3',5'-[3H]cAMP as substrate relative to control; details: concentration not given here; outline: as §3

Chain of Dual specificity calcium/calmodulin-dependent 3',5'-cyclic nucleotide phosphodiesterase 1B (Q01064 whole entry): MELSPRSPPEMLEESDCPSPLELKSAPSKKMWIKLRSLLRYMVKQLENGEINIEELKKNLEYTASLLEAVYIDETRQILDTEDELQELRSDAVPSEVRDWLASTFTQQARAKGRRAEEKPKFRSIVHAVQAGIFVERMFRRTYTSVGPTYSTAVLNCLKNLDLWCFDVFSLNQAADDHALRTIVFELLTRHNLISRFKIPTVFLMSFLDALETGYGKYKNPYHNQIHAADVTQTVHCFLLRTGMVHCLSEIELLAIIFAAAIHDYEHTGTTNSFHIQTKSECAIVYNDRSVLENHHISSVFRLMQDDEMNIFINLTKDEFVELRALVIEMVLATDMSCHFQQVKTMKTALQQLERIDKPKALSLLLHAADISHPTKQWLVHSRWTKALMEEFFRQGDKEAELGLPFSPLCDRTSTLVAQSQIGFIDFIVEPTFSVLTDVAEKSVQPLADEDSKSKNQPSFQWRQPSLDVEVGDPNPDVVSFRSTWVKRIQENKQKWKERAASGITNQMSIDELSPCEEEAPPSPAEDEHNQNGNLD
T1 sequence (Q14123 whole entry): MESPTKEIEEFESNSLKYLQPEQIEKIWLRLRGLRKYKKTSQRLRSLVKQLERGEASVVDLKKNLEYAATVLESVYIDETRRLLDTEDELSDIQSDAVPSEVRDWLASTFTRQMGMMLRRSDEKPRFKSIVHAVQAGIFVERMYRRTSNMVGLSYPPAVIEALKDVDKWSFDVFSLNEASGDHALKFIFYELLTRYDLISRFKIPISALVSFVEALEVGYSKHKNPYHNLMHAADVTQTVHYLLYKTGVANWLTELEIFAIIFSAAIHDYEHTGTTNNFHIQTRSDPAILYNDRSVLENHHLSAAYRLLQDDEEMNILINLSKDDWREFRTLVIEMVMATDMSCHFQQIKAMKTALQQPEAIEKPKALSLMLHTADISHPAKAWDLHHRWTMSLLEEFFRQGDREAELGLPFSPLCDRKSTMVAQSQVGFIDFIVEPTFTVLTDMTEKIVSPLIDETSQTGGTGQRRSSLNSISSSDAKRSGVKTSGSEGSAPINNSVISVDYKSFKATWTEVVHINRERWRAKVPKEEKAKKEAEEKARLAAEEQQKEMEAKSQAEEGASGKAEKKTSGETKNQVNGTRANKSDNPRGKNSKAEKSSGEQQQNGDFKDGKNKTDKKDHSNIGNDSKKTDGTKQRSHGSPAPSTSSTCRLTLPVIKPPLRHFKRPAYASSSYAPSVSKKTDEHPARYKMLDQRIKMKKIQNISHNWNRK
T3 sequence (Q14432 whole entry): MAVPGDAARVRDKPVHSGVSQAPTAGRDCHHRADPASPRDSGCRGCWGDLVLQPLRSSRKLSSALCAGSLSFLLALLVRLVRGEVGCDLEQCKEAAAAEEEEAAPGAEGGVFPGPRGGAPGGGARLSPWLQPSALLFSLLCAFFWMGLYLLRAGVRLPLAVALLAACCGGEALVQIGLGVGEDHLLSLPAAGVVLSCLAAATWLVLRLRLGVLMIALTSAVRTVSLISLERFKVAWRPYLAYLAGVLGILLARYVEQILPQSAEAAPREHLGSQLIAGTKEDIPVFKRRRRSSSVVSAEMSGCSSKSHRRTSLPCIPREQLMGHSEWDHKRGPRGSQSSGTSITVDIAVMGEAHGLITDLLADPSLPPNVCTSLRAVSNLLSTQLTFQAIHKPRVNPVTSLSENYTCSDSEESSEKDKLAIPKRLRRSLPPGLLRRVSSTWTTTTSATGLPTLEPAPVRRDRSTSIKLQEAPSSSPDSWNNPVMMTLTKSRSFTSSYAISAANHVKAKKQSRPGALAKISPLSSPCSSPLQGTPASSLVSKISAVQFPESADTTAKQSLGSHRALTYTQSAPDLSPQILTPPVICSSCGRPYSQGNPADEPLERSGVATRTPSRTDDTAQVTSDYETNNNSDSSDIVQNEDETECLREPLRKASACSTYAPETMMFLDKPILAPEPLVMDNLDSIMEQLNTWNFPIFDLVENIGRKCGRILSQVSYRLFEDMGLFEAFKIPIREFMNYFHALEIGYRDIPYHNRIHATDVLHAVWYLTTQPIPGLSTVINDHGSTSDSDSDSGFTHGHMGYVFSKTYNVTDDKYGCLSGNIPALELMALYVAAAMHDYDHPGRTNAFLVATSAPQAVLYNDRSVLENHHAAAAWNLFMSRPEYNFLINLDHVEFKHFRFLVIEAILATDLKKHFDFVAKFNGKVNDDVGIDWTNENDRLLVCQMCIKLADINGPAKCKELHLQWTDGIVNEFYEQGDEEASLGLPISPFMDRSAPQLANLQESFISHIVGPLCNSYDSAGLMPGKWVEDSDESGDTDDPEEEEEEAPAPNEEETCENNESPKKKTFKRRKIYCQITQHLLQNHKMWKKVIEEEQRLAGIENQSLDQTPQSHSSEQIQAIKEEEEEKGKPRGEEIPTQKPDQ
Chain of Dual specificity calcium/calmodulin-dependent 3',5'-cyclic nucleotide phosphodiesterase 1A (P54750 whole entry): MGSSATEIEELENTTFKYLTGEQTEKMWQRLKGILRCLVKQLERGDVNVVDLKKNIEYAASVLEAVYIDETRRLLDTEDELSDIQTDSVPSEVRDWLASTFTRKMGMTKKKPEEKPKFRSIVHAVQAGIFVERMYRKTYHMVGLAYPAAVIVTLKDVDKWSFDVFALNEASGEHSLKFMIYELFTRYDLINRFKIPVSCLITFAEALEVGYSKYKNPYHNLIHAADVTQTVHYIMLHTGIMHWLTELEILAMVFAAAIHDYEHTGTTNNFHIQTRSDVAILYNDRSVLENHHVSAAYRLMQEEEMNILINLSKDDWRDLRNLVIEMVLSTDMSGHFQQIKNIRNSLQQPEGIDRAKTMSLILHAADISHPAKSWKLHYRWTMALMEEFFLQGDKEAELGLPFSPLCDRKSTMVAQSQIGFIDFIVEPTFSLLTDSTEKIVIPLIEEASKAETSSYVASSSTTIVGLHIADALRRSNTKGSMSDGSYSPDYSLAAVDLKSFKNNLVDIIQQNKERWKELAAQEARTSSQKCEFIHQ

IC50 [1]: 35 nM
SMILES: CCC(CC)Nc1ncnc2c(OC)c(OC)c(OC)cc12

SMILES: COc1ccc2c(NC(C)Cc3cc(C)[nH]n3)ncnc2c1OC (racemic)
IC50 [2]: 118 nM
IC50 [1]: 21 nM
IC50 [3]: 83 nM
inhibition [4]: Active
inhibition [5]: Active
IC50 [6]: 56 nM
IC50 [7]: 101000 nM
IC50 [8]: 110 nM
IC50 [9]: 369000 nM
IC50 [10]: 30300 nM
inhibition [11]: 80%
inhibition [12]: 80%
inhibition [13]: 76%
inhibition [14]: 76%
inhibition [15]: 90%
inhibition [16]: 90%
inhibition [17]: 90%
inhibition [18]: 90%

IC50 [1]: 52 nM
SMILES: COc1cc2ncnc(NC(C)Cc3cc(C)n[nH]3)c2cc1OC (racemic)

IC50 [1]: 4.5 nM
SMILES: COc1ccc2c([C@H]3CCc4ccc(Cl)cc43)ncnc2c1OC

SMILES: COc1ccc2c(N[C@H](C)Cc3cc(C)[nH]n3)ncnc2c1OC
IC50 [2]: 777 nM
IC50 [1]: 596 nM
IC50 [3]: 579 nM

IC50 [1]: 27 nM
SMILES: COc1cc2c(NC(C)Cc3cc(C)n[nH]3)ncnc2c(OC)c1OC (racemic)
